Columns and labels:
[1] = Inhibition constant as dissociation constant of the noncovalent (STS) enzyme-inhibitor complex; format: ADME
In short: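 Human placental microsomes (about 10 mg/mL protein) preincubated with inhibitor dilutions in 0.1 M Tris-HCl pH 7.5 for 1-20 min. Free inhibitor removed with dextran-coated charcoal. Residual activity measured in the supernatant with 4-MUS (1.5 mM before mixing), 20 min at 37 °C, stopped with NaOH, ex 355/em 460 nm. kapp from double-exponential fits. KI and kinact from a double-reciprocal plot of kapp against inhibitor concentration.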

[2] = biological target: T1, Steryl-sulfatase (Homo sapiens, UniProt P08842); assay: Inhibitory activity against purified human steroid sulfatase (STS)
T1 sequence (P08842 whole entry): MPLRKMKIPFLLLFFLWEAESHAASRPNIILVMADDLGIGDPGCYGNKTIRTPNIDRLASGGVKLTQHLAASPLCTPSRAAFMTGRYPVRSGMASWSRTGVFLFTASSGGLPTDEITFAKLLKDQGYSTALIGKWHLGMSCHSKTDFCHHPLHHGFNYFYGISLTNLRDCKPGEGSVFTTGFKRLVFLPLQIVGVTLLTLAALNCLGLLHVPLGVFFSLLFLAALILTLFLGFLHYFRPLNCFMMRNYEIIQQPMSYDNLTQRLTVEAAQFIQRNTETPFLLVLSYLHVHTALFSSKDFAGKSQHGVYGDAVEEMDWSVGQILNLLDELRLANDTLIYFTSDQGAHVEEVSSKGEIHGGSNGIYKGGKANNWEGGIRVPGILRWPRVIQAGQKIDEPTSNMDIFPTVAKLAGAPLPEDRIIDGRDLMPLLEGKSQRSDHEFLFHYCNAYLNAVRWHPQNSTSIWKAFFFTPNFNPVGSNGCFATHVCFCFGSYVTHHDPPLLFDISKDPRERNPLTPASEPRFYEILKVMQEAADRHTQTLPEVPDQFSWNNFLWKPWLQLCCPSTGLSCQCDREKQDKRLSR
In short: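 Human STS from stably transfected recombinant CHO cells, microsomal fraction solubilized in Triton X-100 and purified by chromatography to >95%. Enzyme (0.6 units) mixed with 4-MUS, 0.75 mM before mixing, in 0.1 M Tris-HCl pH 7.5, 0.1% Triton. Compounds at graded concentrations from ethanol stocks (final ethanol ≤2%). Incubation 60 min, 37 °C. Stopped with 0.2 M NaOH. Fluorescence ex 355/em 448 nm. IC50 from nonlinear regression; mean of triplicates.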

[3] = Rate constant of inactivation
[4] = Ratio of kinact (rate constant of inactivation) to that of KI (inhibition constant) indicates efficacy of irreversible inhibition.

SMILES	Ki [1] [µM]	IC50 [2] [µM]	kinact [3] [s⁻¹]	K inact/Ki [4]
CCCc1cc(=O)c2cc(OS(N)(=O)=O)ccc2o1	–	0.722	–	–
NS(=O)(=O)Oc1ccc2oc(/C=C/c3ccccc3)cc(=O)c2c1	–	1.62	–	–
NS(=O)(=O)Oc1ccc2c(c1)C(=O)CC(C1CCCCC1)O2 (centres undefined)	–	0.28	–	–
NS(=O)(=O)Oc1ccc2oc(Cc3ccccc3)cc(=O)c2c1	–	1.62	–	–
NS(=O)(=O)Oc1ccc2c(c1)CCC(C1CCCCC1)O2 (centres undefined)	32	11.2	0.016	–
NS(=O)(=O)Oc1ccc2c(c1)C(O)CC(C13CC4CC(CC(C4)C1)C3)O2 (centres undefined)	–	0.291	–	–
NS(=O)(=O)Oc1ccc2c(c1)C(O)CC(C1CCCCC1)O2 (centres undefined)	53.7	24.3	0.018	–
CCCCCCCCC(C)(C)c1cc(=O)c2cc(OS(N)(=O)=O)ccc2o1	–	0.078	–	–
NS(=O)(=O)Oc1ccc2c(=O)c(-c3ccccc3)coc2c1	–	0.437	–	–
NS(=O)(=O)Oc1ccc2oc(C3CCCC3)cc(=O)c2c1	0.73	0.134	0.011	–
NS(=O)(=O)Oc1ccc2c(c1)C(=O)CC(c1ccccc1)O2 (centres undefined)	–	2.58	–	–
NS(=O)(=O)Oc1ccc2sc(-c3ccccc3)cc(=O)c2c1	–	0.062	–	–
NS(=O)(=O)Oc1ccc2c(c1)C(=O)CC(C13CC4CC(CC(C4)C1)C3)O2 (centres undefined)	1.86	0.14	0.017	–
CCCc1cc(=O)c2ccc(OS(N)(=O)=O)cc2o1	–	> 100	–	–
NS(=O)(=O)Oc1ccc2oc(CCc3ccccc3)cc(=O)c2c1	–	0.19	–	–
CCCCCCCCCc1cc(=O)c2cc(OS(N)(=O)=O)ccc2o1	1.7	0.403	0.006	0.35 10e4 M-1 s-1
NS(=O)(=O)Oc1ccc2oc(-c3ccccc3)cc(=O)c2c1	–	0.672	–	–
NS(=O)(=O)Oc1ccc2c(=O)cc(C3CCCCC3)oc2c1	24	6.33	0.02	–

Results, then the compound that gave them:

Ki [1] [µM]	IC50 [2] [µM]	kinact [3] [s⁻¹]	K inact/Ki [4]	SMILES
1.1	0.045	0.04	–	NS(=O)(=O)Oc1ccc2oc(C3CCCCCCCCCCC3)cc(=O)c2c1
–	0.045	–	–	CC1(C)C(c2cc(=O)c3cc(OS(N)(=O)=O)ccc3o2)C1(C)C
1	0.062	0.035	–	NS(=O)(=O)Oc1ccc2oc(C3CCCCC3)cc(=O)c2c1
0.22	0.011	0.042	–	NS(=O)(=O)Oc1ccc2oc(C3C4CC5CC3CC5C4)cc(=O)c2c1 (centres undefined)
–	0.0056	–	–	CC(C)(C)c1cc(=O)c2cc(OS(N)(=O)=O)ccc2s1
1.2	0.05	0.07	–	NS(=O)(=O)Oc1ccc2c(=O)c(C3CCCCC3)coc2c1
0.5	0.011	0.074	–	CCCCCC12CCC(c3cc(=O)c4cc(OS(N)(=O)=O)ccc4o3)(CC1)CC2
0.9	0.022	0.07	–	CC(C)(C)c1cc(=O)c2cc(OS(N)(=O)=O)ccc2o1
0.21	0.00034	0.115	–	NS(=O)(=O)Oc1ccc2sc(C34CC5CC(CC(C5)C3)C4)cc(=O)c2c1
